Measured values taken from ChEMBL document CHEMBL3994624, “Antimalarial Pyrido[1,2-a]benzimidazoles: Lead Optimization, Parasite Life Cycle Stage Profile, Mechanistic Evaluation, Killing Kinetics, and in Vivo Oral Efficacy in a Mouse Model” (J Med Chem, 2017).
Activity calls are given as the source filed them. The rule behind the calls is not given here.

Assays:
[1] = tested on: Ferriprotoporphyrin IX; experiment: Inhibition of beta hematin formation in water/NP40/DMSO solution after 5 hrs
[2] = tested on: CHO; experiment: Cytotoxicity against CHO cells after by MTT assay; type: cell-based; conditions: Cricetulus griseus
[3] = Selectivity index, ratio of IC50 for CHO cells to IC50 for chloroquine-sensitive Plasmodium falciparum NF54; type: toxicity; conditions: hamster, read-out: Ratio IC50
How it was run: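 Selectivity index = IC50 CHO / IC50 PfNF54.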

[4] = Kinetic solubility of the compound in FaSSIF at pH 6.5 after 2 hrs by shake flask method; type: physicochemical; conditions: read-out: Kinetic_solubility
[5] = Metabolic stability in Balb/c mouse liver microsomes assessed as compound remaining at 1 uM in presence of NADPH after 30 mins by LC-MS/MS analysis; type: ADME, microsome; conditions: read-out: Stability
How it was run: (§1)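 Mouse and human liver microsomes; % compound remaining after 30 min.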

[6] = Metabolic stability in human liver microsomes assessed as compound remaining at 1 uM in presence of NADPH after 30 mins by LC-MS/MS analysis; type: ADME, microsome; conditions: read-out: Stability; how it was run: as §1
[7] = tested on: Plasmodium falciparum; experiment: Anti-plasmodial activity against chloroquine-sensitive Plasmodium falciparum NF54 late 4/5 stage gametocytes after 48 hrs by luciferin-luciferase reaction based bioluminescence assay; type: functional; conditions: NF54, 48 h
[8] = tested on: Plasmodium falciparum; experiment: Ratio of IC50 for chloroquine-sensitive Plasmodium falciparum NF54 early 2/3 stage gametocytes to IC50 for chloroquine-sensitive Plasmodium falciparum NF54 late 4/5 stage gametocytes; type: functional
How it was run: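 Early (stage II/III) and late (stage IV/V) gametocytes tested in parallel luciferase reporter assays; stage preference = EG IC50/LG IC50.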

[9] = tested on: Huh-7; experiment: Cytotoxicity against human HuH7 cells at 1 to 10 uM after 48 hrs by Alamarblue assay; type: cell-based; conditions: huh-7, 48 h
[10] = tested on: Plasmodium falciparum; experiment: Ratio of IC50 for chloroquine-sensitive Plasmodium falciparum NF54 after 24 hrs to IC50 for chloroquine-sensitive Plasmodium falciparum NF54 after 72 hrs; type: functional
[11] = tested on: Plasmodium berghei; experiment: Antimalarial activity against GFP-fused Plasmodium berghei ANKA liver stage infected in HuH7 cells pretreated for 1 hr followed by parasite infection after 48 hrs by luciferase reporter gene assay; type: functional, cell-based; conditions: Huh-7
[12] = tested on: Ferriprotoporphyrin IX; experiment: Inhibition of beta hematin formation in ring stage of chloroquine-sensitive Plasmodium falciparum NF54 assessed as decrease in haemozoin level after 36 hrs by UV-vis spectra analysis
How it was run: (§2)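 Synchronized ring-stage parasites treated with increasing drug concentrations, then cellular fractionation. Free haem and haemozoin quantified as iron (fg/cell) and compared with untreated control; significance by p-values; parasite survival overlaid.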

[13] = tested on: Ferriprotoporphyrin IX; experiment: Inhibition of beta hematin formation in ring stage of chloroquine-sensitive Plasmodium falciparum NF54 assessed as increase in free heme level after 36 hrs by UV-vis spectra analysis; how it was run: as §2
[14] = tested on: Plasmodium falciparum; experiment: Anti-plasmodial activity against multidrug resistant Plasmodium falciparum K1 by [3H]-hypoxanthine incorporation assay; type: functional
How it was run: (§3)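 P. falciparum asexual blood-stage growth inhibition by [3H]hypoxanthine incorporation; chloroquine and artesunate run as reference drugs in every experiment; IC50 given as mean of ≥2 independent experiments.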

[15] = tested on: Plasmodium falciparum; experiment: Anti-plasmodial activity against chloroquine-sensitive Plasmodium falciparum NF54 by [3H]-hypoxanthine incorporation assay; type: functional; how it was run: as §3
[16] = tested on: Plasmodium falciparum; experiment: Anti-plasmodial activity against chloroquine-sensitive Plasmodium falciparum NF54 late 4/5 stage gametocytes assessed as reduction in ATP levels after 24 hrs by BacTiter-Glo reagent based bioluminescence assay; type: functional; conditions: NF54, 24 h
[17] = tested on: Plasmodium berghei; experiment: Antimalarial activity against GFP-fused Plasmodium berghei ANKA infected in mouse assessed as protection against parasitemia at 50 mg/kg, po administered once daily for 4 days measured 30 days post infection by light microscopy; type: functional, organism-based
How it was run: (§4)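 P. berghei-infected mice, 3 per group. Compound formulated in 90/10 Tween80/ethanol (v/v), diluted 10-fold with water, given orally once daily at 4, 24, 48 and 72 h post-infection. Outcomes: % parasitemia reduction versus untreated control, mean survival days, and cured/infected. Mice with <40% reduction euthanized on day 4.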

[18] = tested on: Plasmodium berghei; experiment: Antimalarial activity against GFP-fused Plasmodium berghei ANKA infected in mouse assessed as protection against parasitemia at 25 mg/kg, po administered once daily for 4 days measured 30 days post infection by light microscopy; type: functional, organism-based
[19] = tested on: Plasmodium berghei; experiment: Antimalarial activity against GFP-fused Plasmodium berghei ANKA infected in mouse assessed as protection against parasitemia at 12.5 mg/kg, po administered once daily for 4 days measured 30 days post infection by light microscopy; type: functional, organism-based
[20] = tested on: Plasmodium berghei; experiment: Antimalarial activity against GFP-fused Plasmodium berghei ANKA infected in mouse assessed as protection against parasitemia at 6 mg/kg, po administered once daily for 4 days measured 30 days post infection by light microscopy; type: functional, organism-based
[21] = tested on: Plasmodium berghei; experiment: Antimalarial activity against GFP-fused Plasmodium berghei ANKA infected in mouse assessed as protection against parasitemia at 3 mg/kg, po administered once daily for 4 days measured 30 days post infection by light microscopy; type: functional, organism-based; how it was run: as §4

SMILES	IC50 [1] [nM]	IC50 [2] [nM]	selectivity ratio [3]	remaining at 0.5 h, 1 µM [5] [%]	remaining at 0.5 h, 1 µM [6] [%]	Ratio IC50 [8]	Activity [9]	Ratio IC50 [10]	IC50 [11] [nM]	inhibition [12]	inhibition [13]	IC50 [14] [nM]	IC50 [15] [nM]	IC50 [16] [nM]	also measured
CCNCCNc1cc(-c2ccc(C(F)(F)F)cc2)c(C#N)c2nc3ccccc3n12 [listing 1 of 2 here]	< 45000	1560	13	97	84	2.4	Non-Toxic	<1.5							solubility kinetic at 2 h [4]: < 5 µM; IC50 [7]: 620 nM
O=C1C(O)=C([C@H]2CC[C@H](c3ccc(Cl)cc3)CC2)C(=O)c2ccccc21 [ATOVAQUONE]									1						
COc1cc(NC(C)CCCN)c2ncccc2c1 (stereo not given) [PRIMAQUINE]									8420						
CCNCCNc1cc(-c2ccc(Cl)c(Cl)c2)c(C#N)c2nc3ccccc3n12	< 45000	1550	14	65	60	1.2	Non-Toxic			Dose-dependent effect	Dose-dependent effect	120	110	590	
CCNCCNc1cc(-c2ccc(C(F)(F)F)cc2)c(C#N)c2nc3ccccc3n12 [listing 2 of 2 here]										Dose-dependent effect	Dose-dependent effect				Activity [17]: inactive; Activity [18]: inactive; Activity [19]: inactive; Activity [20]: inactive; Activity [21]: inactive
N#Cc1c(-c2ccc(C(F)(F)F)cc2)cc(NCCn2ccnc2)n2c1nc1ccccc12	< 45000	10500	27			1.1	Non-Toxic	1.5 - 2				790	390	1020	
